Data taken from publication PMC3207261 (European journal of nuclear medicine and molecular imaging, 2010).
Several values for one entry are separate records, joined by “and”; a condition that tells them apart may be missing. Equal entries are not always repeated. Entries after “also recorded” stand apart in the source; their conditions may differ. Where two headings read alike, the source gives them in different places. Marks after values point to notes of the source that are not given here.

What was measured:
[1] = cited from earlier work
[2] = Radiation dose of other ^18F-labeled radioligands; assay type: in vivo; details: approximate effective dose calculated from the reported doses of individual organs
[3] = Whole-body PET biodistribution after intravenous injection of ^18F-SP203; assay type: in vivo, humans
In short: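 Seven healthy volunteers (3 female, 4 male) received 141±41 MBq i.v. 2-D dynamic whole-body PET covered seven 15-cm bed positions (head to upper thigh) in 16 frames (15 s–4 min), 300 min total, including three 30-min rest periods. OSEM reconstruction with attenuation and scatter correction. Regions were drawn per coronal slice (high-uptake organs) or on summed slices (low-uptake). Uptake was expressed as % injected activity, mean±SD.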

[4] = Radiation absorbed doses by Medical Internal Radiation Dose scheme; assay type: in vivo, humans
In short: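 Mean residence times of seven subjects were entered for a 70-kg adult male model. Red marrow residence came from the lumbar vertebrae, with all vertebral activity assigned to marrow, × 100/11.7. […] Bladder used the dynamic model with a 2.4-h voiding interval. Maximal injectable activity was derived from dose per MBq against the annual dose limits.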

[5] = assay type: in vivo, humans
[6] = system: glutathione S-transferase; details: both in vitro and in vivo, via glutathione S-transferase, ref [16]; cited from earlier work
[7] = system: mGluR5; details: late time points; ref [3]; cited from earlier work
[8] = Residence times of source organs from whole-body imaging; assay type: in vivo, humans; details: mean±SD
In short: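 Residence time = area under each organ's time–activity curve (fraction of injected activity). Decay correction was removed and recovery correction applied (first-frame body activity vs dose-calibrator value). Area was trapezoidal to end of imaging, then physical decay only to infinity. Right-lung activity was scaled by the lung mass ratio 1:1.87. Organs spanning beds used the timing of their main bed position.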

[9] = ref Communication from R.M. Kessler

N[C@@H](Cc1cc(O)c(O)cc1[18F])C(=O)O [^18F-FDOPA]
Dose to red marrow ([1]; ref [24]): 10.5 μSv/MBq | Effective dose ([1]; ref [24]): 19.9 μSv/MBq

COC(=O)[C@H]1[C@@H](c2ccc(Cl)cc2)C[C@@H]2CC[C@H]1N2CC[18F] [^18F-FECNT]
Dose to red marrow ([1]; ref [21]): 16.1 μSv/MBq | Effective dose ([1]; ref [21]): 15.8 μSv/MBq

COC(=O)[C@H]1[C@@H](c2ccc(I)cc2)C[C@@H]2CC[C@H]1N2CCC[18F] [^18F-FPCIT]
Effective dose ([2]; ref [25]): ~8.6^a μSv/MBq | Dose to red marrow ([1]; ref [25]): 5.1 μSv/MBq

C=CCN1CCC[C@H]1CNC(=O)c1cc(CCC[18F])cc(OC)c1OC [^18F-Fallypride]
Dose to red marrow [1, 9]: 19.5 μSv/MBq | Effective dose [1, 9]: 21.1 μSv/MBq

Fc1ncccc1OC[C@@H]1CCN1 [^18F-Fluoro-A-85380]
Dose to red marrow ([1]; ref [23]): 14.1 μSv/MBq | Effective dose ([1]; ref [23]): 23.7 μSv/MBq

C[C@]12CCC(=O)C[C@@H]1CC[C@@H]1[C@@H]2CC[C@]2(C)[C@@H](O)[C@@H]([18F])C[C@@H]12 [^18F-Fluorodihydrotestosterone]
Effective dose ([2]; ref [20]): ~12.5^a μSv/MBq | Dose to red marrow ([1]; ref [20]): 18.7 μSv/MBq

Cc1cn([C@H]2C[C@H]([18F])[C@@H](CO)O2)c(=O)[nH]c1=O [^18F-Fluorothymidine]
Effective dose ([2]; ref [19]): ~15.5^a μSv/MBq | Dose to red marrow ([1]; ref [19]): 24.0 μSv/MBq

CNc1ccc(-c2nc3ccc(O)cc3s2)cc1[18F] [^18F-GE067]
Dose to red marrow ([1]; ref [22]): 15.3 μSv/MBq | Effective dose ([1]; ref [22]): 33.8 μSv/MBq

N#Cc1cc(F)cc(C#Cc2csc(C[18F])n2)c1 [^18F-SP203, 3-fluoro-5-(2-(2-^18F-(fluoromethyl)-thiazol-4-yl)ethynyl)benzonitrile]
Time of peak uptake in brain, kidneys, lungs, heart and spleen ([3]; after injection): ≤ 8 min | Distribution of radioactivity in the skeleton ([3]; bone structures with vs without red marrow): most of the radioactivity was in bone structures that contain red marrow and not in those without red marrow; also recorded: the majority of activity in the human skeleton was in the red marrow rather than in bone itself; also recorded: most of the radioactivity was in bone structures that contain red marrow and not in bones without red marrow | Peak uptake in brain ([3]; brain, seven healthy humans, i.v.): 11 % of injected activity | Radioactivity accumulated in gallbladder (asymptote / maximum) ([3]; gallbladder): 0.9 % of injected activity | Time to reach asymptote / maximum in gallbladder ([3]; gallbladder): ≤ 100 min | Peak uptake in heart ([3]; heart): 3.4 % of injected activity | Defluorination in humans ([3]; judged from distribution of radioactivity in bone structures with various proportions of bone and red marrow): undergoes little defluorination | Peak uptake in liver ([3]; liver, seven healthy humans, i.v.): 12.8±3.4 % of injected activity | Peak uptake in lungs ([3]; lungs): 4.7 % of injected activity and 4.7±1.5 % of injected activity | Radioactivity accumulated in red marrow (asymptote) ([3]; red marrow): 14 % of injected activity | Time to reach asymptote in red marrow ([3]; red marrow): ≤ 100 min | Maximal injectable activity per year ([4]; Europe, effective dose limit 10 mSv per year): no more than 562 MBq | Radiation dose, brain [4]: 127.0 mrem/mCi | Radiation dose, brain ([4]; standard reference man): 34.5 μSv/MBq | Pharmacological effects during the 5-h scan ([5]; 141±41 MBq (1.9±1.0 nmol SP203) i.v., subject reports, ECG, blood pressure, pulse rate, respiration rate): no pharmacological effects | Effects in blood and urine tests ([5]; acquired 7 to 24 h after radioligand injection): no effects were noted | Defluorination in rat brain [6]: defluorinated | Radioactivity in the skull in human brain imaging [7]: moderate uptake of radioactivity in the skull; also recorded: moderate amount of radioactivity accumulation in the skull | Residence time, brain ([8]; brain, seven subjects): 0.192 h and 0.192 ± 0.048 h | Residence time, gallbladder ([8]; gallbladder, seven subjects): 0.018 h and 0.018 ± 0.009 h | Residence time, heart ([8]; heart, seven subjects): 0.024 h and 0.024 ± 0.008 h | Residence time, kidney ([8]; kidney, seven subjects): 0.037 ± 0.004 h | Residence time, liver ([8]; liver, seven subjects): 0.091 h and 0.091 ± 0.015 h | Residence time, lungs ([8]; lungs, seven subjects): 0.065 h and 0.065 ± 0.017 h | Residence time, red marrow ([8]; red marrow (from lumbar vertebrae x 100/11.7)): 0.307 h and 0.307 ± 0.063 h | Residence time, remainder of body ([8]; remainder of body): 1.585 ± 0.147 h | Residence time, spleen ([8]; spleen, seven subjects): 0.014 h and 0.014 ± 0.004 h

FC(F)(F)c1nnnn1-c1ccc(OC[18F])c(CN[C@H]2CCCN[C@H]2c2ccccc2)c1 [^18F-SPARQ]
Dose to red marrow ([1]; ref [7]): 15.8 μSv/MBq | Effective dose ([1]; ref [7]): 29.3 μSv/MBq
